Bioassay records as filed in PubChem.
Only some compounds are listed: those with a hit (about 3.3% of all), similar ones and a draw of the others.
Statin myotox sup: suppression of simvastatin myotoxicity; C2C12 myotubes + simvastatin, ATP luminescence, 48 h; scaled: DMSO 0, geranylgeraniol control 100; rescue of ATP level, % at 7.49 µM; actives 0.78% (n = 330,000); AID 602340;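 active = mean ATP rescue above about 67%, or every replicate alone reaching that limit, limit read from the data, passing the limit was not always enough; inconclusive = no clear call, values can overlap the other calls; inactive = mean under the limit and some replicate under it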;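 note: myotubes were challenged with 10 µM simvastatin during compound exposure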
XiGFP reactiv: reactivates the inactive X chromosome in mouse fibroblasts. XiGFP mouse fibroblasts, % GFP-positive cells imaging, 3 d; cells co-treated with 5-aza-dC sensitizer; scaled so ellipticine positive control = 100%. activation, % at 7.58 µM. actives 0.055% (n = 360,000);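 active = mean normalized replicate activation at least 10% and every replicate at or above 10%; inconclusive = only one of the two criteria met; inactive = mean below 10% and not all replicates reach 10%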;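 note: 0% = median of on-plate neutral control wells and 100% = ellipticine 6 µM median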
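Material: XiGFP fibroblasts, SV40-immortalized; Buffer or medium: DMEM containing 5-aza-dC; Compound dosing: single point; Times: 3 days compound exposure.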
E-selectin induc: induces E-selectin expression in human endothelial cells. HUVEC E-selectin immunofluorescence imaging; normalized: neutral wells 0, TNF-alpha wells 100. activation, % at 7.58 µM. actives 0.37% (n = 260,000). AID 686992;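 active = mean E-selectin-positive cell signal at least 10% of the positive control, reached in at least 60% of replicates, without over 20% cell loss; inconclusive = no rule given, readout overlaps actives, possibly toxicity-flagged; inactive = the rest, including those meeting only one limit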
Target sequence (P16581 whole entry, looked up): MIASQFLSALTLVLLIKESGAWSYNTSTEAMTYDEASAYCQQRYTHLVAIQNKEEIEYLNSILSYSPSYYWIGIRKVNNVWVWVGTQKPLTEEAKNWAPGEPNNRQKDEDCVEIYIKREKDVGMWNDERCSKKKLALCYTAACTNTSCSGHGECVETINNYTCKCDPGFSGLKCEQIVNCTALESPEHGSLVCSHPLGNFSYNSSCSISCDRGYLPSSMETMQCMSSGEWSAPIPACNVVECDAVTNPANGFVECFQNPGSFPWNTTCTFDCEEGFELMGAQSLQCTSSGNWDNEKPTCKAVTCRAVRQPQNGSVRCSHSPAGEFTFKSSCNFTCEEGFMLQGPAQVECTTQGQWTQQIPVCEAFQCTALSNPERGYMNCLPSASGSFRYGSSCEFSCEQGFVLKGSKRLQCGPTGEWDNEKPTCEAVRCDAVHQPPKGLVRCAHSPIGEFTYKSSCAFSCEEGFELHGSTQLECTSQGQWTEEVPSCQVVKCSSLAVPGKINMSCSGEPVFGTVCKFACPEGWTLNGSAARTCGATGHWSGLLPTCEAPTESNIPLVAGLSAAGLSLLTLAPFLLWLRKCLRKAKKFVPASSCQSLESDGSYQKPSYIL
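Assay system: HUVEC primary endothelial cells. Input: 3,000 HUVEC seeded per well. Doses: one compound dose added by pin transfer. Read-out basis: % PE-positive cells. Benchmarks: TNF-alpha high, DMSO low. Detection: immunofluorescence imaging. Buffer or medium: EGM-2, gelatin.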
DENV2 CPE rescue: protects cells from dengue virus 2 cytopathic effect; CPE inhibition, % at 9.99 µM; AID 651640; actives 1.7% (n = 350,000); DENV2-infected cells, cytopathic effect rescue, plate reader; in the data active = CPE inhibition above about 20%, passing the limit was not always enough; inconclusive = no clear call, values can overlap the other calls; tested in BHK-21 cells;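 note: 0% = median of neutral control wells and 100% = median of positive control wells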
FGF22 binding: FGF22 (human) thermal shift binding; Q9HCT0; recombinant FGF22 thermal shift, SYPRO orange fluorescence; percent of sucrose octasulfate shift, DMSO zero; activity (Tm shift, normalised), % at 9.99 µM; actives 1.5% (n = 340,000);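 active = mean Tm shift, scaled 0 neutral to 100 positive control, at about 1.3% or above, every replicate too, limit read from the data; inconclusive = no clear call, values can overlap the other calls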
PglD inh: PglD (C. jejuni) enzyme inhibition | AID 602405 | inhibition, % at 12.5 µM | actives 0.098% (n = 360,000) | purified PglD enzyme, DTNB colorimetric CoA detection; in the data active = inhibition above about 16%, passing the limit was not always enough; inconclusive = no clear call, values can overlap the other calls
Active calls of the source: *; ! = not active in a repeat.

O=C(CN1CCN(c2ccccn2)CC1)Nc1ccccc1 was read as Statin myotox sup 3.8 and PglD inh 2.2.
C=CC[C@@H](CC(=O)N[C@H](CO)Cc1ccccc1)C(=O)N[C@@H](C)COC(=O)[C@@H](CC=C)Cc1ccc(F)cc1 was read as Statin myotox sup 11.7, XiGFP reactiv -0.5, E-selectin induc -0.2, DENV2 CPE rescue 40.6*, FGF22 binding -0.1 and PglD inh 1.3.
`CNS(=O)(=O)c1cccc(C(=O)OCC(=O)Nc2ccc(N3CCCCC3)cc2)c1` gave Statin myotox sup 10.5, XiGFP reactiv 0.0, DENV2 CPE rescue 0.6, FGF22 binding 43.2* and PglD inh 3.7.
Cc1ccc(S(=O)(=O)CCC(=O)NCc2ccccc2)cc1 was read as XiGFP reactiv 0.0, DENV2 CPE rescue 22.3* and FGF22 binding 0.0.
For C[C@H]1CN([C@@H](C)CO)S(=O)(=O)c2ccc(C3=CCCC3)cc2O[C@@H]1CN(C)C(=O)Nc1ccc2c(c1)OCO2 the results were Statin myotox sup -101.3, XiGFP reactiv -0.1, E-selectin induc 0.6, DENV2 CPE rescue 5.6, FGF22 binding -0.6 and PglD inh 4.1.
Screening CN1CCN(C(=O)CCNC(=O)Cn2ccc3ccccc3c2=O)CC1 returned Statin myotox sup 0.7 and PglD inh -2.9.
For C[C@H]1CN([C@@H](C)CO)C(=O)c2cc(NC(=O)CCCCCC(=O)Nc3ccccc3N)ccc2O[C@H]1CN(C)Cc1ccncc1 the results were XiGFP reactiv -0.3, DENV2 CPE rescue -12.9, FGF22 binding -0.1 and PglD inh 2.3.
For C[C@@H]1CN([C@H](C)CO)C(=O)Cc2cc(NS(=O)(=O)c3cccs3)ccc2O[C@H]1CN(C)S(=O)(=O)c1ccc(F)cc1 the results were Statin myotox sup -6.2, XiGFP reactiv 0.0, E-selectin induc 0.3, DENV2 CPE rescue 24.3*, FGF22 binding -0.1 and PglD inh -1.2.
For O=C(CSC(=S)N1CCCCC1)Nc1ncc2c(n1)CC(c1ccco1)CC2=O (configuration not stated) the results were XiGFP reactiv 0.0, E-selectin induc 0.7, DENV2 CPE rescue 11.1, FGF22 binding -0.1 and PglD inh -0.4.
COc1cc(CC(=O)Nc2ccccc2N2CCOCC2)cc(OC)c1OC was read as XiGFP reactiv 0.0, E-selectin induc -0.6, DENV2 CPE rescue 16.0 and FGF22 binding 42.9*.
`CC(=O)NCCn1c(SCc2ccccc2F)nc2ccccc2c1=O` gave Statin myotox sup 20.6 and PglD inh -0.5.
Screening COc1cccc(/C=C/c2n[nH]c(=O)c(C#N)c2C)c1 returned Statin myotox sup 93.7*, XiGFP reactiv 0.0, DENV2 CPE rescue -3.9, FGF22 binding -0.2 and PglD inh 4.3.
`C[C@H](CO)N1C[C@H](C)[C@H](CN(C)C(=O)Cc2cccnc2)Oc2cc(C3=CCCCC3)ccc2S1(=O)=O` gave Statin myotox sup 3.4, XiGFP reactiv -0.3, E-selectin induc -4.3, DENV2 CPE rescue -2.4, FGF22 binding -0.2 and PglD inh 1.8.
`CSC(SC)=C(C#N)C(=O)c1ccccc1` gave XiGFP reactiv 0.7, E-selectin induc 0.3, DENV2 CPE rescue inconclusive, FGF22 binding -0.2 and PglD inh 8.7.
For COc1ccccc1C=NN=C(N)C(N)=NN=Cc1ccccc1OC the results were Statin myotox sup -6.6, XiGFP reactiv 0.2, E-selectin induc -0.1, DENV2 CPE rescue -8.6, FGF22 binding 0.0 and PglD inh 0.6.
Screening O=C(CCc1nc2ccccc2s1)N1CCN(S(=O)(=O)c2cccs2)CC1 returned Statin myotox sup -16.6 and PglD inh -1.7.
C[C@@H]1CN([C@H](C)CO)C(=O)c2cc(N(C)C)ccc2O[C@@H]1CN(C)S(=O)(=O)c1ccccc1 was read as Statin myotox sup -11.1, XiGFP reactiv 0.3, E-selectin induc 1.8, DENV2 CPE rescue -1.3, FGF22 binding -0.2 and PglD inh 2.3.
Screening Cc1oc(-c2ccccc2)cc1C(=O)Nc1cccc(/C=C\C(=O)O)c1 returned XiGFP reactiv 0.0, DENV2 CPE rescue -3.3 and FGF22 binding 43.5*.
CCOc1ccccc1CN1CCN(Cc2ccc(C)o2)CC1CCO (configuration not stated) was read as XiGFP reactiv 0.0, E-selectin induc 0.1 and FGF22 binding 0.2.
Screening CCC(=O)N1[C@@H](CO)[C@@H](c2ccccc2)C12CN(C(=O)c1ccc(F)cc1)C2 returned XiGFP reactiv 0.0, E-selectin induc -0.4, DENV2 CPE rescue 7.1 and FGF22 binding 0.3.
Cc1cc(/C=N/NC(=O)c2ccc(CN3CCOCC3)cc2)c(C)n1-c1ccccc1 was read as Statin myotox sup 115.8* and PglD inh -1.6.
Screening COCC(=O)Nc1ccc2c(c1)[C@@H]1C[C@@H](CC(=O)NCc3ccccc3F)O[C@@H](CO)[C@@H]1O2 returned Statin myotox sup -1.8, XiGFP reactiv 0.1, E-selectin induc 0.1, DENV2 CPE rescue 10.9, FGF22 binding -0.4 and PglD inh -0.6.
Screening COc1ccc(CN(C)C[C@@H]2Oc3ccc(NC(=O)CCC(F)(F)F)cc3CC(=O)N([C@H](C)CO)C[C@@H]2C)cc1 returned Statin myotox sup 8.5, XiGFP reactiv 0.1, E-selectin induc 3.0, DENV2 CPE rescue 2.3 and PglD inh 0.9.
`CCCNC(=O)N(C)C[C@@H]1Oc2ncc(C#CC3CC3)cc2C(=O)N([C@@H](C)CO)C[C@@H]1C` gave Statin myotox sup 7.5, XiGFP reactiv -1.0, E-selectin induc 0.4, DENV2 CPE rescue -7.6, FGF22 binding 0.0 and PglD inh -1.0.
`O=C(O)C1C=CC(C(=O)O)c2ccccc21` (configuration not stated) gave XiGFP reactiv 0.2, E-selectin induc 1.2, DENV2 CPE rescue 1.4 and FGF22 binding 43.8*.
For CC(C)NC(=O)Nc1ccc2c(c1)C(=O)N([C@@H](C)CO)C[C@H](C)[C@H](CN(C)Cc1ccc(C(=O)O)cc1)OCCCC[C@@H](C)O2 the results were XiGFP reactiv 0.1, E-selectin induc 0.1, DENV2 CPE rescue 25.2*, FGF22 binding -1.2 and PglD inh 0.1.
Cc1ccc(S(=O)(=O)N2C[C@H](O)COC[C@@H]3O[C@H](CC(=O)NCc4ccc(Cl)c(Cl)c4)CC[C@H]32)cc1 was read as Statin myotox sup -1.1, XiGFP reactiv 0.1, E-selectin induc 0.2, DENV2 CPE rescue -11.2, FGF22 binding -0.3 and PglD inh 1.3.
`COCC1CCN(Cc2nc(-c3ccc(OC)cc3)no2)CC1` gave XiGFP reactiv 0.0, E-selectin induc 0.1, DENV2 CPE rescue -1.1 and FGF22 binding 43.3*.
